For data set [1], the system named is MDA-MB-231. Nature of the data set: Growth inhibition of human MDA-MB-231 cells by MTT assay. Type of data set: functional. Put shortly:
(§1)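 Cells grown in RPMI 1640 with 10% FBS, plated at 2500 cells/well, treated across a dose range; growth read by MTT. GI50 taken from dose–response curves by nonlinear regression, at least three independent experiments.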
(Tetrazolium dyes change colour on reduction, which living cells bring about.)

Data set [2] can be described thus: Growth inhibition of human SKBR3 cells by MTT assay. The following applies: SK-BR-3. Type of data set: functional. Put shortly:
as §1

For data set [3], the system named is MCF7. Nature of the data set: Reduction in Mnk1 protein expression in human MCF7 cells at 0.63 uM to 20 uM after 24 hrs by SDS-PAGE and Western blotting method. Type of data set: functional, cell-based. Put shortly:
(§2)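 Breast cancer cells in RPMI 1640 with 10% FBS treated 24 h at indicated concentrations, DMSO vehicle control; equal protein loaded on SDS–PAGE and immunoblotted for Mnk1, Mnk2, peIF4E, eIF4E and cleaved PARP; blots reprobed for GAPDH as loading control.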
Background: Immunoblotting shows a protein as a band on a membrane.

For data set [4], the system named is MCF7. The experiment in a line: Reduction in Mnk2 protein expression in human MCF7 cells at 0.63 uM to 20 uM after 24 hrs by SDS-PAGE and Western blotting method. Type of data set: functional, cell-based. The method in brief:
as §2

For data set [5], the system named is MDA-MB-231. Nature of the data set: Reduction in Mnk1 protein expression in human MDA-MB-231 cells at 0.63 uM to 20 uM after 24 hrs by SDS-PAGE and Western blotting method. The format is functional, cell-based. The method in brief:
as §2

For data set [6], the system named is MDA-MB-468. The experiment in a line: Reduction in peIF4E protein expression in human MDA-MB-468 cells at 0.63 uM to 20 uM after 24 hrs by SDS-PAGE and Western blotting method. The format is functional, cell-based. The method in brief:
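MCF-7, MDA-MB-231 and MDA-MB-468 cells, kept in RPMI 1640 with 10% FBS, were exposed for 24 h to a range of concentrations, with DMSO vehicle controls. Equal protein from lysates was separated by SDS–PAGE and probed for Mnk1, Mnk2, peIF4E, eIF4E and cPARP. GAPDH reprobing served as loading control.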

Data set [7] deals with MDA-MB-468. Nature of the data set: Effect on total eIF4E protein expression in human MDA-MB-468 cells at 0.63 uM to 20 uM after 24 hrs by SDS-PAGE and Western blotting method. Type of data set: functional, cell-based. Put shortly: as §2
The test system of data set [8] is MCF7. The experiment in a line: Effect on total eIF4E protein expression in human MCF7 cells at 0.63 uM to 20 uM after 24 hrs by SDS-PAGE and Western blotting method. The format is functional, cell-based. Put shortly:
as §2

Data set [9] deals with MDA-MB-468. The experiment in a line: Induction of apoptosis in human MDA-MB-468 cells assessed as increase in c-PARP formation at 0.63 uM to 20 uM after 24 hrs by SDS-PAGE and Western blotting method. The format is functional, cell-based. The method in brief: as §2
Data set [10] concerns LNCaP. Nature of the data set: Reduction in fAR protein expression in human LNCAP cells at 0.6 uM to 20 uM after 24 hrs by SDS-PAGE and Western blotting method. The format is functional, cell-based. The method in brief:
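LNCaP cells were treated for 24 h across 0.6–20 μM, with vehicle (DMSO) controls. Equal protein from lysates was run on SDS–PAGE and immunoblotted for fAR, Mnk1/2, peIF4E, cyclin D1 and cleaved PARP. Blots were reprobed for β-actin as loading control.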

The subject of data set [11] is LNCaP. The experiment in a line: Effect on total eIF4E protein expression in human LNCAP cells at 0.6 uM to 20 uM after 24 hrs by SDS-PAGE and Western blotting method. The format is functional, cell-based.
In data set [12] the target is T1, Androgen receptor (Homo sapiens) (UniProt P10275).
T1 sequence (whole entry): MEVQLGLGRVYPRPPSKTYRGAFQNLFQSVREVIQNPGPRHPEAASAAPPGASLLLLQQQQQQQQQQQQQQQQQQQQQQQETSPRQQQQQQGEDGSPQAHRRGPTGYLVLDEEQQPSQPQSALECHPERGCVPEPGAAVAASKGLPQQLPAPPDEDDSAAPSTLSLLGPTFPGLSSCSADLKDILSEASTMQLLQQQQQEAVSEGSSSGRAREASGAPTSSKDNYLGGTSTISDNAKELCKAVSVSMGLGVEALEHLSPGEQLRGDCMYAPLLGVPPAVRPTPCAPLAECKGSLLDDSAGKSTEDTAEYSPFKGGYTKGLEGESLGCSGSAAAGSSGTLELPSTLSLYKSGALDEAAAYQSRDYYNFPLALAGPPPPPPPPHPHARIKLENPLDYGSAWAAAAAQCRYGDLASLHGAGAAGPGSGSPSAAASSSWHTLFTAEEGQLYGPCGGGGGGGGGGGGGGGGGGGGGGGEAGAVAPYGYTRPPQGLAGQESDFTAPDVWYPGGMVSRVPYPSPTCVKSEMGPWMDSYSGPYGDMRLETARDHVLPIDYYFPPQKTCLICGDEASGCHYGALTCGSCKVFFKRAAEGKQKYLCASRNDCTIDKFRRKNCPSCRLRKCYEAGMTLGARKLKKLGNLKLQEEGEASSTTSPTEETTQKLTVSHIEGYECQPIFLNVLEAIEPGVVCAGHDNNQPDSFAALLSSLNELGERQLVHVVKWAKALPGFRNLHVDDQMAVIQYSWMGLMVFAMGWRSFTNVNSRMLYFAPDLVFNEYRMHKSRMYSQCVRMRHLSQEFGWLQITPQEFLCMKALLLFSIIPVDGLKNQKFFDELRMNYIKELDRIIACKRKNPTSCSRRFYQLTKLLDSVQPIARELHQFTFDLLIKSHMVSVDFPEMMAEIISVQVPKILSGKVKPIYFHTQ
Conditions: LNCaP, at 10 µM.

Another data set has as its system Mus musculus. Nature of the data set: Toxicity in human MDA-MB-231 cells xenografted athymic nude mouse assessed as effect on body weight at 20 mg/kg, ip dosed once daily for 5 days per week for 28 days. Conditions: in vivo. In general terms: A xenograft is tissue or cells of one species grown in another, often human tumour cells in immunodeficient mice.
In data set [13] the test system is MDA-MB-231. Nature of the data set: Antitumor activity against human MDA-MB-231 cells xenografted in nude mouse assessed as reduction in peIF4E protein expression at 20 mg/kg, ip dosed once daily for 5 days per week for 28 days by SDS-PAGE and Western blotting method.
For data set [14], the system named is MDA-MB-231. The experiment in a line: Antitumor activity against human MDA-MB-231 cells xenografted in nude mouse assessed as reduction in cyclin D1 protein expression at 20 mg/kg, ip dosed once daily for 5 days per week for 28 days by SDS-PAGE and Western blotting method.
Data set [15] concerns CWR22R. Nature of the data set: Antitumor activity against human CWR22Rv1 cells xenografted in SCID mouse assessed as increase in Bad protein expression at 20 mg/kg, ip dosed once daily for 5 days per week for 28 days by SDS-PAGE and Western blotting method. Type of data set: functional, organism-based. Also noted: dose 20 mg/kg. Put shortly:
(§3)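 CWR22Rv1 cells (1 × 10⁶) implanted subcutaneously in male SCID mice, castrated; at ~100 mm³ tumors, randomized (n = 6/group) to vehicle (40% β-cyclodextrin in ddH₂O) or drug ip in same vehicle once daily, 5 days/week for 28 days. Tumor lysates made in RIPA buffer, 50 μg protein from pooled samples (n = 6) on 10% SDS–PAGE, immunoblotted; GAPDH as loading control.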

The subject of data set [16] is CWR22R. Nature of the data set: Antitumor activity against human CWR22Rv1 cells xenografted in SCID mouse assessed as reduction in Mnk1/2 protein expression at 20 mg/kg, ip dosed once daily for 5 days per week for 28 days by SDS-PAGE and Western blotting method. The format is functional, organism-based. Also noted: dose 20 mg/kg. The method in brief: as §3

Data on 2 compounds can be found in ChEMBL document CHEMBL3414559, “Novel C-4 heteroaryl 13-cis-retinamide Mnk/AR degrading agents inhibit cell proliferation and migration and induce apoptosis in human breast and prostate cancer cells and suppress growth of MDA-MB-231 human breast and CWR22Rv1 human prostate tumor xenografts in mice” (J Med Chem, 2015).

Molecules are shown by their SMILES. Calls of active or inactive are those of the source. No cut-off for these calls is given here.

Broadly, the GI50 is the concentration giving 50% growth inhibition. Read a high GI50 as lower sensitivity of the cells.

In the case of `CC1=C(/C=C/C(C)=C/C=C/C(C)=C\C(=O)NCc2ccc(O)cc2)C(C)(C)CCC1n1ccnc1` (configuration not stated), the GI50 in the data set on MDA-MB-231 [1] worked out at 2.23 µM; in data set [2] it was 2.45 µM. The inhibition result in the data set with MCF7 [3], in the data set with MCF7 [4], with MDA-MB-231 [5], in the data set on MDA-MB-468 [6] and with LNCaP [10] was “Dose-dependent effect” throughout. For the same compound, the result in the data set on MDA-MB-468 [7], in the data set on MCF7 [8] and in the data set with LNCaP [11] was inactive. For the same compound, the Activity entry in the data set with MDA-MB-468 [9] was “Dose-dependent effect”; with Mus musculus, “Non-toxic”. The inhibition result in [12] was “Active”. In addition, the result in the data set on MDA-MB-231 [13] and in the data set on MDA-MB-231 [14] was Active.
On to `CC1=C(/C=C/C(C)=C/C=C/C(C)=C\C(=O)Nc2cccc(F)c2)C(C)(C)CCC1n1ccnc1` (configuration not stated), for which the outcome with CWR22R [15], in the data set on CWR22R [16], with MDA-MB-231 [13] and with MDA-MB-231 [14] was Active. Also, the GI50 in the data set with MDA-MB-231 [1] was 8.51 µM; in [2], 17 µM. Besides, the inhibition result in the data set on MCF7 [3], in the data set on MCF7 [4], in the data set with MDA-MB-231 [5], in the data set on MDA-MB-468 [6] and in the data set on LNCaP [10] was “Dose-dependent effect” throughout. In addition, the outcome with MDA-MB-468 [7], in the data set with MCF7 [8] and with LNCaP [11] was inactive. The values for the Activity entry with MDA-MB-468 [9] and with Mus musculus were “Dose-dependent effect” and “Non-toxic”, respectively. Also, the inhibition entry in data set [12] is “Active”.
